Reference: ChEMBL document CHEMBL1208690, “A novel aryl-hydrazide from the marine lichen Lichina pygmaea: isolation, synthesis of derivatives, and cytotoxicity assays” (Bioorg Med Chem Lett, 2010)

Assays:
A-375 [1] = assay: Cytotoxicity activity against human A375 cells at 50 uM after 48 hrs by NRU assay; format: functional; details: A-375, 48 h
How it was run: (§1)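 Neutral red uptake assay. A375 cells were seeded at 12×10³ and B16 at 10×10³ cells/well, then incubated 24 h at 37 °C in humidified 5% CO₂. Cells were exposed to compound dilutions in RPMI for 24 or 48 h. Dye was extracted with ethanol/acetic acid/water (50:1:49) and A540 read. IC50 was taken graphically from concentration-effect curves.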

B16 [2] = assay: Cytotoxicity activity against mouse B16 cells after 48 hrs by NRU assay; format: functional, cell-based; details: B16, 48 h; how it was run: as §1
A-375 [3] = assay: Cytotoxicity activity against human A375 cells after 24 hrs by NRU assay; format: functional, cell-based; details: A-375, 24 h; how it was run: as §1
B16 [4] = assay: Cytotoxicity activity against mouse B16 cells at 50 uM after 24 hrs by NRU assay; format: functional; details: B16, 24 h; how it was run: as §1
A-375 [5] = assay: Cytotoxicity activity against human A375 cells at 50 uM after 24 hrs by NRU assay; format: functional; details: A-375, 24 h; how it was run: as §1
B16 [6] = assay: Cytotoxicity activity against mouse B16 cells after 24 hrs by NRU assay; format: functional, cell-based; details: B16, 24 h; how it was run: as §1
A-375 [7] = assay: Cytotoxicity activity against human A375 cells after 48 hrs by NRU assay; format: functional, cell-based; details: A-375, 48 h; how it was run: as §1
B16 [8] = assay: Cytotoxicity activity against mouse B16 cells at 50 uM after 48 hrs by NRU assay; format: functional; details: B16, 48 h; how it was run: as §1

## N[C@@H](CCC(=O)NNc1cccc(O)c1)C(=O)O
A-375 [1]
  inhibition at 50 µM: 14%
B16 [2]
  IC50: 12 µM
A-375 [3]
  IC50: > 50 µM
B16 [4]
  inhibition at 50 µM: 100%
A-375 [5]
  inhibition at 50 µM: 8%
B16 [6]
  IC50: 12 µM
A-375 [7]
  IC50: > 50 µM
B16 [8]
  inhibition at 50 µM: 100%

## O=C(CC[C@H](NC(=O)OCc1ccccc1)C(=O)OCc1ccccc1)NNc1ccccc1OCc1ccccc1
A-375 [1]
  inhibition at 50 µM: 69%
B16 [2]
  IC50: 15 µM
A-375 [3]
  IC50: 29 µM
B16 [4]
  inhibition at 50 µM: 96%
A-375 [5]
  inhibition at 50 µM: 77%
B16 [6]
  IC50: 21 µM
A-375 [7]
  IC50: 30 µM
B16 [8]
  inhibition at 50 µM: 100%

## O=C(CC[C@H](NC(=O)OCc1ccccc1)C(=O)OCc1ccccc1)NNc1cccc(OCc2ccccc2)c1
A-375 [1]
  inhibition at 50 µM: 73%
B16 [2]
  IC50: 14.5 µM
A-375 [3]
  IC50: 28 µM
B16 [4]
  inhibition at 50 µM: 100%
A-375 [5]
  inhibition at 50 µM: 80%
B16 [6]
  IC50: 8 µM
A-375 [7]
  IC50: 29 µM
B16 [8]
  inhibition at 50 µM: 100%

## O=C(CC[C@H](NC(=O)OCc1ccccc1)C(=O)OCc1ccccc1)NNc1ccc(OCc2ccccc2)cc1
A-375 [1]
  inhibition at 50 µM: 19%
B16 [2]
  IC50: 0.6 µM
A-375 [3]
  IC50: > 50 µM
B16 [4]
  inhibition at 50 µM: 100%
A-375 [5]
  inhibition at 50 µM: 4%
B16 [6]
  IC50: 5 µM
A-375 [7]
  IC50: > 50 µM
B16 [8]
  inhibition at 50 µM: 100%

## COc1cc([C@@H]2c3cc4c(cc3[C@@H](O[C@@H]3O[C@@H]5CO[C@@H](C)O[C@H]5[C@H](O)[C@H]3O)[C@H]3COC(=O)[C@H]23)OCO4)cc(OC)c1O [ETOPOSIDE]
A-375 [1]
  inhibition at 50 µM: 100%
B16 [2]
  IC50: 0.13 µM
A-375 [3]
  IC50: 19 µM
B16 [4]
  inhibition at 50 µM: 100%
A-375 [5]
  inhibition at 50 µM: 100%
B16 [6]
  IC50: 9 µM
A-375 [7]
  IC50: 12 µM
B16 [8]
  inhibition at 50 µM: 100%

## COC1=C(NC(CO)CO)C[C@@](O)(CO)CC1=O [MYCOSPORINE SERINOL]
A-375 [1]
  inhibition at 50 µM: 20%
B16 [2]
  IC50: 27 µM
A-375 [3]
  IC50: > 50 µM
B16 [4]
  inhibition at 50 µM: 34%
A-375 [5]
  inhibition at 50 µM: 11%
B16 [6]
  IC50: > 50 µM
A-375 [7]
  IC50: > 50 µM
B16 [8]
  inhibition at 50 µM: 85%

## N[C@@H](CCC(=O)NNc1ccc(O)cc1)C(=O)O [XANTHODERMINE]
A-375 [1]
  inhibition at 50 µM: 31%
B16 [2]
  IC50: 0.7 µM
A-375 [3]
  IC50: > 50 µM
B16 [4]
  inhibition at 50 µM: 100%
A-375 [5]
  inhibition at 50 µM: 12%
B16 [6]
  IC50: 1.6 µM
A-375 [7]
  IC50: > 50 µM
B16 [8]
  inhibition at 50 µM: 100%
